Laboratory results as given in PubChem BioAssay.
Active and inactive are the calls of the source.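 Rule for the calls, unless noted: active = potentiation averaged over duplicate wells exceeding buffer-only control mean by more than 3 SD; inactive = the rest.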

target: Potassium voltage-gated channel subfamily KQT member 1 (Homo sapiens) (UniProt P51787); experiment: KCNQ1 potassium channel potentiators, confirmation, FluxOR thallium flux, CHO cells, duplicates (AID 493007); details: KCNQ1 cell line, FluxOR thallium flux fluorescence, at 10 µM; active compounds read high, % of reference activator effect, buffer zero;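 for outcome: cells depolarized by a potassium plus thallium sulfate stimulus after compound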
How it was run: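 Material: CHO cells stably expressing the KCNQ1 potassium channel / Times: dye 90 min then compound 20 min, both at room temperature / Detection: kinetic thallium influx fluorescence with FluxOR dye, 10 s baseline, 110 s post-stimulus / Benchmarks: buffer-only wells as 0% and R-L3 activator as 100% / Replicates: each compound tested in duplicate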

Sequence of Potassium voltage-gated channel subfamily KQT member 1 (Homo sapiens) (P51787 whole entry, looked up): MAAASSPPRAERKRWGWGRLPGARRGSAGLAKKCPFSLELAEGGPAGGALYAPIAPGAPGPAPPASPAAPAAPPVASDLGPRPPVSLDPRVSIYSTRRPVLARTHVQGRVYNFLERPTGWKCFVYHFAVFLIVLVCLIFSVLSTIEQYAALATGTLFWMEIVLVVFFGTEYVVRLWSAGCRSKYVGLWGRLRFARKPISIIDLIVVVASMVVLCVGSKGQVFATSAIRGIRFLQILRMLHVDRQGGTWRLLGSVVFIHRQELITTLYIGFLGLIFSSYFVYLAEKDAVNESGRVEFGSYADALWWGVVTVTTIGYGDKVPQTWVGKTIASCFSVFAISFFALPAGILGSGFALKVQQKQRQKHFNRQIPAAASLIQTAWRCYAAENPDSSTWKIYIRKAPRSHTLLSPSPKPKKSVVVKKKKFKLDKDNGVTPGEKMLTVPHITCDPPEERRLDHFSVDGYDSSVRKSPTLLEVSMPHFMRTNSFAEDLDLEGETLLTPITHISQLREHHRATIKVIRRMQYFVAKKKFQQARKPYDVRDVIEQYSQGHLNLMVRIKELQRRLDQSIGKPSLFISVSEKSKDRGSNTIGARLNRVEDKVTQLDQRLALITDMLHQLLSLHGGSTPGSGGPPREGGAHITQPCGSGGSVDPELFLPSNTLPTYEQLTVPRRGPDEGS

| SMILES | outcome | potentiation |
| --- | --- | --- |
| COc1cccc(OC)c1C(=O)Nc1ccc(C(=O)NCc2ccccc2)cc1 | inactive |  |
| CCC1CCCCN1C(=S)NC(=O)c1cccs1 (stereo not given) |  | 216% (active) |
| CCOC(=O)C1CCN(C(=O)c2c(C)oc3c2C(=O)c2ccccc2C3=O)CC1 | inactive |  |
| CCn1c(SC(C)C(=O)O)nc2sc3c(c2c1=O)CCC3 (stereo not given) |  | 42.5% (active) |
| O=C(NC(=S)N1CCCCCC1)c1ccccc1 | inactive |  |
| CCCc1ccc2oc(C(=O)N(C)CCn3ccnc3C)c(C)c2c1 | inactive |  |
| CC(=O)c1c(N2CCCC2)[nH]c(-c2ccccc2)nc1=S | inactive |  |
| COc1cccc(C(=O)Nc2nc(-c3ccccc3)c(-c3ccccc3)o2)c1 |  | 31% (active) |
| CC(OC(=O)CCCNC(=O)c1ccc(Cl)cc1)C(=O)N(C)Cc1ccccc1 (stereo not given) | inactive |  |
| CCC1CCc2c(sc(NC(=O)C3CC=CCC3C(=O)O)c2C#N)C1 (stereo not given) | inactive |  |
| O=C(CNCC1CCCCC1)Nc1ccc(OC(F)(F)F)cc1 | inactive |  |
| CCOC(=O)Cc1csc(NC(=S)NC(=O)c2ccccc2C)n1 |  | 45.5% (active) |
| Cc1ccc(N=Nc2ccc(O)c3ncccc23)cc1C |  | 24.5% (active) |
| O=c1[nH]c(=S)[nH]c2sc3c(c12)CCCCCC3 | inactive |  |
| CC(C)n1c(=S)[nH]c2scc(-c3cccs3)c2c1=O |  | 200% (active) |
| O=C(NC(=S)NCCc1ccccc1)c1cccc(Cl)c1 |  | 141% (active) |
| CCOC(=O)c1ccc(N2C(=O)c3n[nH]c(C)c3C2c2ccccn2)cc1 (stereo not given) | inactive |  |
| CC(=O)Oc1c(-c2ccco2)oc2ccccc2c1=O |  | 31% (active) |
| Cc1ccc(C)c(NC(=S)NC(=O)c2cncc(Br)c2)c1 |  | 18.5% (active) |
| O=C(NC(=S)NCCC1=CCCCC1)c1ccco1 |  | 97% (active) |

| SMILES | outcome | potentiation |
| --- | --- | --- |
| COc1cccc(-c2cn(-c3cccc(C(F)(F)F)c3)c(=S)[nH]2)c1 | inactive |  |
| COc1ccc(C(=O)NNC(=O)C(=O)Nc2ccc(C)cc2)cc1 |  | 123% (active) |
| O=C(N/N=C/c1ccccn1)c1sc2ccccc2c1Cl |  | 41% (active) |
| O=Cc1ccccc1OCCCOc1cccc2cccnc12 | inactive |  |
| O=c1c(Cl)c(Cl)cnn1Cc1nnc(-c2ccccc2Br)o1 | inactive |  |
| Cc1ccc(C(=O)NNC(=O)CCCCC(=O)NNC(=O)c2ccc(C)cc2)cc1 | inactive |  |
| COc1ccc(OC)c(S(=O)(=O)CC(O)CS(=O)(=O)c2ccccc2)c1 (stereo not given) | inactive |  |
| CN1C=CC=C/C1=C1\SC(=S)N(Cc2ccccc2)C1=O | inactive |  |
| CC(=O)NC(NC(C)=O)c1ccc(N(C)C)cc1 | inactive |  |
| COCCCn1c(=S)[nH]c2sc3c(c2c1=O)CCCS3 |  | 30.5% (active) |
| C1=Nc2ccccc2CN1c1ccccc1 | inactive |  |
| CCN(c1ccc(NS(=O)(=O)c2cc(Cl)ccc2Cl)cc1)C(C)C | inactive |  |
| S=c1nc(C2CCCCC2)n(-c2ccccc2)[nH]1 |  | 117% (active) |
| O=C(Nc1ccc(Cl)cn1)c1cccc(S(=O)(=O)N2CCOCC2)c1 | inactive |  |
| NC(=O)COC(=O)c1ccccc1Nc1ccc(SC(F)F)cc1 |  | 26% (active) |
| COC(=O)c1c(N2C(=O)CC(Sc3ncccc3C(=O)O)C2=O)sc(C)c1C (stereo not given) | inactive |  |
| CN(C)c1oc(-c2ccc(OCc3ccc(Cl)cc3)cc2)nc1C#N | inactive |  |
| CCN(CC)c1ccc(/C=N/Nc2nc3ccccc3[nH]2)c(O)c1 | inactive |  |
| CCN(C(=O)COC(=O)C(Cc1ccccc1)N1C(=O)c2ccccc2C1=O)C1CCS(=O)(=O)C1 (stereo not given) | inactive |  |
| CCOC(=O)c1cccc(NC(=O)CCc2ccccc2)c1 | inactive |  |

target: Potassium voltage-gated channel subfamily KQT member 2 (Rattus norvegicus) (UniProt O88943); experiment: rat KCNQ2 channel potentiation, selectivity assay for KCNQ1 potentiator project, KCNQ2-CHO-K1 cells (AID 493009;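 active = mean duplicate potentiation above the buffer control mean plus 5 SD of buffer wells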;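 note: assay conditions were tuned for KCNQ1 rather than KCNQ2 modulators; signal is max minus min fluorescence divided by baseline after thallium stimulus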); details: FluxOR thallium flux fluorescence, at 10 µM; active compounds read high, scaled: buffer 0, activator control 100
Sequence (O88943 whole entry, looked up): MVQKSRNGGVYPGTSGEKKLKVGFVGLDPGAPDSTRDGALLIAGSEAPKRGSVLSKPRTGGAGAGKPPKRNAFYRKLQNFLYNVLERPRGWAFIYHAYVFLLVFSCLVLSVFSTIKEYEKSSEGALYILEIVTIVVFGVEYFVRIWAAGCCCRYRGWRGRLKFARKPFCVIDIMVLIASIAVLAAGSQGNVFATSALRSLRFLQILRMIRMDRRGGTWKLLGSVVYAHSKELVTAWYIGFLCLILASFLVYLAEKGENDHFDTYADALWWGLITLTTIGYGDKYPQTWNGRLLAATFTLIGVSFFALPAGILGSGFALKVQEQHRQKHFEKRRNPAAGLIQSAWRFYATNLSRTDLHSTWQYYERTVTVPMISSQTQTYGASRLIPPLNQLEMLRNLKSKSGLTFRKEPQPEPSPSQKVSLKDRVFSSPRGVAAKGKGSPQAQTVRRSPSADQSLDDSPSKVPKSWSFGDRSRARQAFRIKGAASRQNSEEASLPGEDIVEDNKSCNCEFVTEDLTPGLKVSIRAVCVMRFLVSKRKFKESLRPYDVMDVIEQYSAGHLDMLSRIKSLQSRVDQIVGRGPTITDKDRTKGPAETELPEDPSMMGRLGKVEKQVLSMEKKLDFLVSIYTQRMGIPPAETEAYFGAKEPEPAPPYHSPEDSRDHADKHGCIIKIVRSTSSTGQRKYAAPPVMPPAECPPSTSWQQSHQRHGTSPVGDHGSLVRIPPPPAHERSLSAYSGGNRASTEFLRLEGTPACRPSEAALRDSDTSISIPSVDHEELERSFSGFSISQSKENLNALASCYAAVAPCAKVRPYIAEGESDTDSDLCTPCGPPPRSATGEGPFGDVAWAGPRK

| SMILES | outcome | potentiation |
| --- | --- | --- |
| COc1cccc(OC)c1C(=O)Nc1ccc(C(=O)NCc2ccccc2)cc1 | inactive |  |
| CCC1CCCCN1C(=S)NC(=O)c1cccs1 (stereo not given) |  | 493% (active) |
| CCOC(=O)C1CCN(C(=O)c2c(C)oc3c2C(=O)c2ccccc2C3=O)CC1 | inactive |  |
| CCn1c(SC(C)C(=O)O)nc2sc3c(c2c1=O)CCC3 (stereo not given) |  | 230% (active) |
| O=C(NC(=S)N1CCCCCC1)c1ccccc1 | inactive |  |
| CCCc1ccc2oc(C(=O)N(C)CCn3ccnc3C)c(C)c2c1 | inactive |  |
| CC(=O)c1c(N2CCCC2)[nH]c(-c2ccccc2)nc1=S | inactive |  |
| COc1cccc(C(=O)Nc2nc(-c3ccccc3)c(-c3ccccc3)o2)c1 |  | 164% (active) |
| CC(OC(=O)CCCNC(=O)c1ccc(Cl)cc1)C(=O)N(C)Cc1ccccc1 (stereo not given) | inactive |  |
| CCC1CCc2c(sc(NC(=O)C3CC=CCC3C(=O)O)c2C#N)C1 (stereo not given) | inactive |  |
| O=C(CNCC1CCCCC1)Nc1ccc(OC(F)(F)F)cc1 | inactive |  |
| CCOC(=O)Cc1csc(NC(=S)NC(=O)c2ccccc2C)n1 |  | 200% (active) |
| Cc1ccc(N=Nc2ccc(O)c3ncccc23)cc1C |  | 190% (active) |
| O=c1[nH]c(=S)[nH]c2sc3c(c12)CCCCCC3 | inactive |  |
| CC(C)n1c(=S)[nH]c2scc(-c3cccs3)c2c1=O |  | 465% (active) |
| O=C(NC(=S)NCCc1ccccc1)c1cccc(Cl)c1 |  | 342% (active) |
| CCOC(=O)c1ccc(N2C(=O)c3n[nH]c(C)c3C2c2ccccn2)cc1 (stereo not given) | inactive |  |
| CC(=O)Oc1c(-c2ccco2)oc2ccccc2c1=O |  | 244% (active) |
| Cc1ccc(C)c(NC(=S)NC(=O)c2cncc(Br)c2)c1 | inactive |  |
| O=C(NC(=S)NCCC1=CCCCC1)c1ccco1 |  | 315% (active) |

| SMILES | outcome | potentiation |
| --- | --- | --- |
| COc1cccc(-c2cn(-c3cccc(C(F)(F)F)c3)c(=S)[nH]2)c1 | inactive |  |
| COc1ccc(C(=O)NNC(=O)C(=O)Nc2ccc(C)cc2)cc1 |  | 380% (active) |
| O=C(N/N=C/c1ccccn1)c1sc2ccccc2c1Cl |  | 207% (active) |
| O=Cc1ccccc1OCCCOc1cccc2cccnc12 | inactive |  |
| O=c1c(Cl)c(Cl)cnn1Cc1nnc(-c2ccccc2Br)o1 | inactive |  |
| Cc1ccc(C(=O)NNC(=O)CCCCC(=O)NNC(=O)c2ccc(C)cc2)cc1 | inactive |  |
| COc1ccc(OC)c(S(=O)(=O)CC(O)CS(=O)(=O)c2ccccc2)c1 (stereo not given) | inactive |  |
| CN1C=CC=C/C1=C1\SC(=S)N(Cc2ccccc2)C1=O | inactive |  |
| CC(=O)NC(NC(C)=O)c1ccc(N(C)C)cc1 | inactive |  |
| COCCCn1c(=S)[nH]c2sc3c(c2c1=O)CCCS3 | inactive |  |
| C1=Nc2ccccc2CN1c1ccccc1 | inactive |  |
| CCN(c1ccc(NS(=O)(=O)c2cc(Cl)ccc2Cl)cc1)C(C)C | inactive |  |
| S=c1nc(C2CCCCC2)n(-c2ccccc2)[nH]1 |  | 362% (active) |
| O=C(Nc1ccc(Cl)cn1)c1cccc(S(=O)(=O)N2CCOCC2)c1 | inactive |  |
| NC(=O)COC(=O)c1ccccc1Nc1ccc(SC(F)F)cc1 |  | 147% (active) |
| COC(=O)c1c(N2C(=O)CC(Sc3ncccc3C(=O)O)C2=O)sc(C)c1C (stereo not given) | inactive |  |
| CN(C)c1oc(-c2ccc(OCc3ccc(Cl)cc3)cc2)nc1C#N | inactive |  |
| CCN(CC)c1ccc(/C=N/Nc2nc3ccccc3[nH]2)c(O)c1 | inactive |  |
| CCN(C(=O)COC(=O)C(Cc1ccccc1)N1C(=O)c2ccccc2C1=O)C1CCS(=O)(=O)C1 (stereo not given) | inactive |  |
| CCOC(=O)c1cccc(NC(=O)CCc2ccccc2)c1 | inactive |  |
